What is called IC50 is the concentration that inhibits the measured activity by half.

Activity calls are given as the source filed them.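 Rule for the calls: active = inhibition of 30% or more at any tested concentration; inactive = the rest.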

Chain of Aminopeptidase N (Plasmodium falciparum (isolate 3D7)) (O96935 whole entry, looked up): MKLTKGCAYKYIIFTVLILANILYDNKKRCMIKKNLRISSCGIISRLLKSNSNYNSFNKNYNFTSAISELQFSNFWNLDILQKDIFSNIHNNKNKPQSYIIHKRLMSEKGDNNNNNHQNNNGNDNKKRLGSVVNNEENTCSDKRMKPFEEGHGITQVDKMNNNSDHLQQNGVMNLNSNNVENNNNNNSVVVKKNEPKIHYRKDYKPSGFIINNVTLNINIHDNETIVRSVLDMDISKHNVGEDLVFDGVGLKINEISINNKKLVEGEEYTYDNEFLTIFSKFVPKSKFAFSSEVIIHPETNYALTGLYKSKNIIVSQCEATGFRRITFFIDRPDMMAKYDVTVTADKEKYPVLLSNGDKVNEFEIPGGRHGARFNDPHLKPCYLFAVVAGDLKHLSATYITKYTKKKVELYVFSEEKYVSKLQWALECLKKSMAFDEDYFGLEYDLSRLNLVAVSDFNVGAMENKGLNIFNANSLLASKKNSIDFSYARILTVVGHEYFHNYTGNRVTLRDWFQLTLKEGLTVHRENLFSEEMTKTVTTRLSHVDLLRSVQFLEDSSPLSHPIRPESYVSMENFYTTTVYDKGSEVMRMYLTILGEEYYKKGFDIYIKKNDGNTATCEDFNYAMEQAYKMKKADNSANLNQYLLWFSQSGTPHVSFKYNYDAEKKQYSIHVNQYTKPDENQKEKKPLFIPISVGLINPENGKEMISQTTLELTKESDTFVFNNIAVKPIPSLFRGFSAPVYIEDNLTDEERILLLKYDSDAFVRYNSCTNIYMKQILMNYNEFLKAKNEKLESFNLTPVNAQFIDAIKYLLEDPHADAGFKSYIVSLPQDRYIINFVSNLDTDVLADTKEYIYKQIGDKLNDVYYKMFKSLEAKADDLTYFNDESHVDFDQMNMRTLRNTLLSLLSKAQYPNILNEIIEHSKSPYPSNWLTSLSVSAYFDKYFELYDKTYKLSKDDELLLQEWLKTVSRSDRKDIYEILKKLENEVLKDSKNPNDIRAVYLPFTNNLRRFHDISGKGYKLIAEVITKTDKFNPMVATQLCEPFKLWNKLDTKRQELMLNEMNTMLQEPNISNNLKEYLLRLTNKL

One experiment deals with Aminopeptidase N (Plasmodium falciparum (isolate 3D7)) (UniProt O96935). Briefly: inhibition of P. falciparum M1 aminopeptidase – biochemical, QFRET fluorogenic substrate, set 3, counter-screen for PfM18AAP inhibitor project, dose response (AID 624176). The following applies: recombinant PfM1AAP, H-Leu-NHMec fluorogenic cleavage. In a few lines:
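Material: purified recombinant Plasmodium falciparum M1 alanyl aminopeptidase (PfM1AAP); Amount: enzyme 5 µg/mL; Replicates: each concentration tested in triplicate; Measure: IC50 from constrained four-parameter fit; Doses: ten concentrations, twofold dilution steps, highest 100 µM; Timing: reaction 90 min, room temperature; Buffer or medium: Tris-HCl pH 7.5 plus CoCl2; Signal: NHMec fluorescence at 370/460 nm.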
Background: Counterscreens check selectivity or assay interference.
For `Oc1ccc(C2CCN(c3ccnc4ccccc34)CC2)cc1O`, the IC50 is 74.6 µM.

As to `Cc1cccc2c(NCCc3ccc(O)c(O)c3)ccnc12`, the IC50 is 105 µM.

For `CCN(CCc1ccc(O)c(O)c1)c1c2ccccc2nc2ccccc12`, the IC50 was 101 µM.

For `Oc1cccc(CCNc2ccnc3ccccc23)c1O`, the IC50 was 56.4 µM.

As to `CN(CCc1ccc(O)c(O)c1)c1ncnc2ccccc12`, the IC50 was 61.3 µM.

On to `CN(CCc1ccc(O)c(O)c1)c1ccnc2c(F)cccc12`, for which the IC50 is 83.2 µM.

As for `Oc1ccc(CCNc2ccnc3cc(Cl)ccc23)cc1O`, the IC50 is 74.6 µM.

As to `CN(CCc1ccc(O)c(O)c1)c1ccnc2cc(Cl)ccc12`, the IC50 was 75.4 µM.

As for `Cc1cc(N(C)CCc2ccc(O)c(O)c2)c2ccccc2n1`, the IC50 was 101 µM.

Take `Oc1ccc(C2CCN(c3ccnc4ccccc34)C2)cc1O` (stereo not given): the half-inhibitory concentration (IC50) was 47.2 µM.

The same experiment, now with this note: recombinant PfM1AAP, H-Leu-NHMec fluorogenic cleavage; at 100 µM (top of the series).
As to `Nc1c2ccccc2nc2ccccc12`, the inhibition entry is “inactive”.

In the case of `COc1ccc(CCCNc2c3c(nc4ccccc24)CCCC3)cc1OC`, the inhibition entry is “inactive”.

As to `CCOc1ccc2nccc(NCCc3ccc(OC)c(OC)c3)c2c1`, the inhibition entry was “inactive”.

For the compound `COc1ccc(C2CCN(c3ccnc4ccccc34)C2)cc1OC` (stereo not given), the inhibition entry was “inactive”.

In the case of `COc1cc(Br)c(CCNc2ccnc3ccccc23)cc1OC`, the inhibition entry is “inactive”.

Regarding `COc1ccc(CCNc2cc(C)nc3ccccc23)cc1OC`, the inhibition entry was “inactive”.

For `COc1ccc(CCCN(C)c2c3ccccc3nc3ccccc23)cc1OC`, the inhibition entry is “inactive”.

Regarding `COc1ccc(CCNc2ccnc3cc(Cl)ccc23)cc1OC`, the inhibition entry was “inactive”.

For the compound `COc1ccc(CCNc2c3c(nc4ccc(C)cc24)CCCC3)cc1OC`, the inhibition result was “inactive”.

Turning to `COc1ccc(C2CCN(c3ccnc4ccccc34)CC2)cc1OC`, the inhibition entry is “inactive”.

Regarding `COc1ccc(CCNc2ccnc3c(C)cccc23)cc1OC`, the inhibition entry was “inactive”.

Turning to `COc1ccc(CCNC(=O)c2cc(C)ccc2N)cc1OC`, the inhibition result was “inactive”.

As for `COc1ccc(CCN(C)c2ccnc3cc(Cl)ccc23)cc1OC`, the inhibition entry was “inactive”.

Turning to `COc1ccc(CCNc2ncnc3ccccc23)cc1OC`, the inhibition entry is “inactive”.

Turning to `CCOc1ccc2nccc(N(C)CCc3ccc(OC)c(OC)c3)c2c1`, the inhibition entry is “inactive”.

Regarding `COc1ccc(CCN(C)c2ccnc3c(C)cccc23)cc1OC`, the inhibition entry is “inactive”.

Take `COc1ccc(CCN(C)c2c3ccccc3nc3ccccc23)cc1OC`: the inhibition result is “inactive”.

Consider `COc1cc(Br)c(CCNc2c3ccccc3nc3ccccc23)cc1OC`, for which the inhibition entry was “inactive”.

For the compound `COc1cc(Br)c(CCNc2c3c(nc4ccccc24)CCCC3)cc1OC`, the inhibition entry was “inactive”.

With `Clc1c2c(nc3ccccc13)CCCC2`, the inhibition entry is “inactive”.

As to `COc1ccc(CCN(C)c2ccnc3c(F)cccc23)cc1OC`, the inhibition entry was “inactive”.

With `COc1ccc(CCNc2ccnc3c(F)cccc23)cc1OC`, the inhibition result is “inactive”.

For `COc1ccc(CCN(C)c2ncnc3ccccc23)cc1OC`, the inhibition result is “inactive”.

On to `CCN(CCc1ccc(OC)c(OC)c1)c1c2ccccc2nc2ccccc12`, for which the inhibition entry is “inactive”.

As for `COc1ccc(CCN(C)c2cc(C)nc3ccccc23)cc1OC`, the inhibition entry is “inactive”.

The values above are taken from PubChem BioAssay AID624176 (Southern Research Specialized Biocontainment Screening …, 2012).
